Activity calls are given as the source filed them. The calls are words filed in the database; no cut-off is given here.
Key:
[1] = tested on: HeLa C3; experiment: Induction of apoptosis in human HeLaC3 cells assessed as reduction of yellow fluorescent protein/cyan fluorescent protein emission ratio below 3 at 20 uM after 24 hrs using fluorescent plate reader; type: functional, cell-based
Summary of the method: (§1)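 HeLa-C3 cells express a caspase-3-cleavable CFP/YFP biosensor and are grown in MEM with 10% FBS and penicillin/streptomycin at 37 °C, 5% CO2. Seed 7500 cells per well and incubate 12-16 h. Take a 0 h read (ex 440 nm; em 486 nm CFP, 535 nm YFP), then replace the medium with compound-containing medium; include cell-free background wells. Read repeatedly up to 72 h. A YFP/CFP ratio below 3 scores as apoptotic. Triplicate wells, three experiments; 0.1% DMSO negative control.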

[2] = tested on: HeLa C3; experiment: Induction of apoptosis in human HeLaC3 cells assessed as reduction of yellow fluorescent protein/cyan fluorescent protein emission ratio below 3 at 20 uM after 72 hrs using fluorescent plate reader; type: functional, cell-based; summary of the method: as §1
[3] = tested on: HeLa C3; experiment: Induction of apoptosis in human HeLaC3 cells assessed as reduction of yellow fluorescent protein/cyan fluorescent protein emission ratio below 3 at 20 uM after 48 hrs using fluorescent plate reader; type: functional, cell-based; summary of the method: as §1
[4] = tested on: HeLa C3; experiment: Induction of apoptosis in human HeLaC3 cells assessed as reduction of yellow fluorescent protein/cyan fluorescent protein emission ratio below 3 at 500 nM after 48 hrs using fluorescent plate reader
[5] = tested on: HeLa C3; experiment: Induction of apoptosis in human HeLaC3 cells assessed as reduction of yellow fluorescent protein/cyan fluorescent protein emission ratio below 3 at 500 nM after 24 hrs using fluorescent plate reader
[6] = tested on: HeLa C3; experiment: Induction of apoptosis in human HeLaC3 cells assessed as reduction of yellow fluorescent protein/cyan fluorescent protein emission ratio below 3 at 500 nM after 72 hrs using fluorescent plate reader
[7] = tested on: HeLa C3; experiment: Induction of apoptosis in human HeLaC3 cells assessed as shrinkage and detached morphology at 500 nM after 48 hrs
[8] = tested on: HeLa C3; experiment: Induction of apoptosis in human HeLaC3 cells assessed as shrinkage and detached morphology at 500 nM after 24 hrs
[9] = tested on: HeLa C3; experiment: Induction of apoptosis in human HeLaC3 cells assessed as shrinkage and detached morphology at 500 nM after 72 hrs
[10] = tested on: HeLa C3; experiment: Induction of apoptosis in human HeLaC3 cells assessed as shrinkage and detached morphology at 20 uM after 24 hrs; type: functional, cell-based
[11] = tested on: HeLa C3; experiment: Induction of apoptosis in human HeLaC3 cells assessed as shrinkage and detached morphology at 20 uM after 48 hrs; type: functional, cell-based
[12] = tested on: HeLa C3; experiment: Induction of apoptosis in human HeLaC3 cells assessed as shrinkage and detached morphology at 20 uM after 72 hrs; type: functional, cell-based

| SMILES | Activity [1] | Activity [2] | Activity [3] | further results |
| --- | --- | --- | --- | --- |
| CC1(C)C=Cc2cc3c(=O)c4c(O)cc(O)cc4oc3c(O)c2O1 | inactive | Active | inactive |  |
| CC(C)=CCC/C(C)=C/C[C@H]1C[C@]2(C/C=C(\C)CCC=C(C)C)C(=O)[C@@](CC=C(C)C)(C(=O)C(C(=O)c3ccc(O)c(O)c3)=C2O)C1(C)C | inactive | Active | inactive |  |
| CC(C)=CCC/C(C)=C/C[C@@H]1C[C@]2(CC=C(C)C)C(=O)[C@@](CC=C(C)C)(C(=O)C(C(=O)c3ccc(O)c(O)c3)=C2O)C1(C)C | inactive | Active | Active |  |
| COc1cc(O)c2c(=O)c3c(CC=C(C)C)cc(O)c(O)c3oc2c1C/C=C(\C)CCC=C(C)C | inactive | Active | Active |  |
| CC(=O)O[C@H]1C(=O)[C@@]2(C)[C@H]([C@H](OC(=O)c3ccccc3)[C@]3(O)C[C@H](OC(=O)[C@H](O)[C@@H](NC(=O)c4ccccc4)c4ccccc4)C(C)=C1C3(C)C)[C@]1(OC(C)=O)CO[C@@H]1C[C@@H]2O |  |  |  | Activity [4]: Active; Activity [5]: inactive; Activity [6]: Active; Activity [7]: Active; Activity [8]: Active; Activity [9]: Active |
| CC(C)=CCC/C(C)=C/C[C@H]1C[C@@]2(CC=C(C)C)C(=O)c3c(oc4cc(O)c(O)cc4c3=O)[C@](CC=C(C)C)(C2=O)C1(C)C | inactive | Active | Active |  |
| CC(C)=CCC/C(C)=C/C[C@@H]1C[C@]2(CC=C(C)C)C(=O)[C@@](CC=C(C)C)(C(=O)C(C(=O)c3ccc(O)c(O)c3)=C2O)[C@@]1(C)CCC=C(C)C | Active | Active | Active | Activity [10]: Active; Activity [11]: Active; Activity [12]: Active |
| CC(C)=CCC/C(C)=C/C[C@@H]1C[C@@]2(CC=C(C)C)C(=O)c3c(oc4cc(O)c(O)cc4c3=O)[C@](CC=C(C)C)(C2=O)C1(C)C | inactive | Active | Active |  |
| COc1cc(O)c2c(=O)c3ccc(O)c(O)c3oc2c1CCC(C)(C)O | inactive | Active | inactive |  |

From ChEMBL document CHEMBL1151810, “Bioassay-guided isolation of xanthones and polycyclic prenylated acylphloroglucinols from Garcinia oblongifolia” (J Nat Prod, 2009)
